Our source for the inhibition in vivo, Ratio and ED50 values is ChEMBL document CHEMBL1144887, “Indanylidenes. 1. Design and synthesis of (E)-2-(4,6-difluoro-1-indanylidene)acetamide, a potent, centrally acting muscle relaxant with antiinflammatory and analgesic activity” (J Med Chem, 2003).

A value given as a limit tells only on which side of the number the result lay.

Holding throughout (assay type): functional
For assay [1], the system named is Rattus norvegicus. The assay can be described thus: Percent inhibition for analgesic activity by trypsin-induced hyperalgesia assay at 20 mg/kg by oral administration in rats. The method in brief: (§1)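 Rat trypsin-induced hyperalgesia (mild analgesia). Percent inhibition at a single oral dose of 20 mg/kg. Each compound tested two or three times; average variation approximately 5%.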

The species named for assay [2] is Mus musculus. The assay can be described thus: Ratio of rotarod to Straub-tail activity, which indicates the dose exhibiting muscle relaxant activity versus that producing sedation. The method in brief:
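Ratio of rotorod ED50 (po) to Straub tail ED50 (po), both measured in mice with oral dosing. Indicates separation between the muscle-relaxant dose and the sedating dose.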
In general terms: In the rotarod test animals must keep their balance on a rotating rod.

In assay [3] the test system is Mus musculus. Briefly: Effective dose required for muscle relaxation by oral administration in mouse using Straub-tail (ST) assay. In outline: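 Mouse morphine-induced Straub tail assay, scoring inhibition of sacro-coccygeus dorsalis contraction. Dosed ip or po, generally at a minimum of three doses with N = 6 animals per dose group.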
The test system of assay [4] is Mus musculus. The assay can be described thus: Sedation caused by oral administration was estimated using rotarod (RR) assay. In outline: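 Mouse rotorod test for sedation, oral dosing, generally at a minimum of three doses with N = 6 animals per dose group.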
The subject of assay [5] is Mus musculus. The assay can be described thus: (§2) Percent effect profile muscle relaxation at 100 mg/kg by intraperitoneal administration in mouse using Straub-tail (ST) assay. To be noted: ip. The method in brief: (§3)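 Mouse morphine-induced Straub tail assay, scoring inhibition of sacro-coccygeus dorsalis contraction. Single ip dose of 100 mg/kg; percent effect reported. Compounds above 50% inhibition were then tested orally.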

For assay [6], the system named is Rattus norvegicus. Briefly: Antiinflammatory activity in edema by Carrageenan pleurisy assay by oral administration at 20 mg/kg. The method in brief: (§4)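 Rat carrageenan pleurisy, 3 h. Single oral dose of 20 mg/kg, with separate read-outs for pleural cell counts and edema as percent inhibition. Each compound tested two or three times; average variation approximately 10%.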

The subject of assay [7] is Rattus norvegicus. Briefly: Antiinflammatory activity in cells by Carrageenan pleurisy assay by oral administration at 20 mg/kg. The method in brief: as §4
Assay [8] relates to Mus musculus. The assay is described as §2. The note with it: ip. The method in brief: as §3
The source holds these as a separate data set.

Assay [9] has as its system Rattus norvegicus. The assay can be described thus: Percent inhibition for analgesic activity by trypsin-induced hyperalgesia assay at 20 mg/kg by oral administration in rats. In outline:
as §1

The term inhibition in vivo denotes the percentage by which the read-out fell short of the control. Higher therefore signals a response far below the control. In general, ED50 refers to the midpoint of the dose-response relation. For `O=C(/C=C1\CCc2cc(F)cc(F)c21)NC1CC1`, in assay [1], the inhibition in vivo at 20 mg/kg came out at 13%. Besides, the Ratio in [2] was 1.4. Besides, the ED50 in [3] is 69 mg/kg; in assay [4], 81 mg/kg. The compound further displayed an inhibition in vivo at 100 mg/kg in assay [5] of 100%.
Turning to `NC(=O)/C=C1\CCc2ccc(Br)cc21`, the values for the inhibition in vivo at 20 mg/kg in assay [6] and in assay [7] were 21% and 38%, respectively. The compound also yielded an ED50 in assay [3] of 96 mg/kg. This compound also displayed an inhibition in vivo at 100 mg/kg in assay [5] of 100%.
Take `CCNC(=O)/C=C1\CCc2ccc(F)cc21`: the inhibition in vivo at 20 mg/kg in assay [6] stood at 63%; in assay [1], 40%; in assay [7], 45%. Further, in [2], the Ratio is on record as 1.9. Also, the ED50 in [3] was 70 mg/kg; in assay [4], 136 mg/kg. Besides, at 100 mg/kg the inhibition in vivo in assay [5] was 100%.
`O=C(/C=C1\CCc2cc(Cl)ccc21)NC1CC1`: the inhibition in vivo at 20 mg/kg in assay [6] turned out to be 29%; in [7] it was 34%. In assay [5], this compound showed an inhibition in vivo at 100 mg/kg of 17%.
For the compound `NC(=O)/C=C1\CCc2c1ccc(F)c2F`, the values for the inhibition in vivo at 20 mg/kg in assay [6], in assay [1] and in assay [7] were 82%, 41% and 77%, respectively. In [2], the Ratio is 1.1. For the same compound, the results for the ED50 in assay [3] and in assay [4] were 45 mg/kg and 50 mg/kg, respectively. In assay [5], this compound displayed an inhibition in vivo at 100 mg/kg of 100%.
In turn, `O=C(/C=C1/CCc2ccc(Cl)cc21)NC1CC1` registered an inhibition in vivo at 100 mg/kg in assay [8] of 0%.
As to `O=C(/C=C1\CCc2ccc(F)cc21)N1CCCC1`, the values for the inhibition in vivo at 20 mg/kg in assay [6], in assay [1] and in assay [7] were 18%, 10% and 10%, respectively. 100 mg/kg produced 33% inhibition in vivo in [5].
For `CN(C)C(=O)/C=C1\CCc2c(F)cc(F)cc21`, the Ratio in [2] came out at 2. Also, testing at 20 mg/kg in [9] gave an inhibition in vivo of 75%. The ED50 in assay [3] is 50 mg/kg; in assay [4], 100 mg/kg. The same compound registered an inhibition in vivo at 100 mg/kg in assay [5] of 100%.
Consider `O=C(/C=C1\CCc2c1ccc(F)c2F)NC1CC1`, for which the inhibition in vivo at 20 mg/kg in [6] was 27%; in assay [1] it was 11%; in [7], 27%. Besides, the ED50 in assay [3] is 62 mg/kg. The same compound had an inhibition in vivo at 100 mg/kg in assay [8] of 100%.
Take `O=C(/C=C1\CCc2c(F)cc(F)cc21)NC1CC1`: the inhibition in vivo at 20 mg/kg is 28% in assay [6] and 38% in [7]. For the same compound, in [2], the Ratio is 1. The ED50 in assay [3] and in assay [4] was 62 mg/kg in each case. The same compound displayed an inhibition in vivo at 100 mg/kg in [5] of 100%.
Regarding `O=C(/C=C1\CCc2ccc(Br)cc21)NC1CC1`, the inhibition in vivo at 20 mg/kg in assay [6] was determined as 4%; in [7] it was 29%. Further, the inhibition in vivo at 100 mg/kg in assay [5] was determined as 33%.
As to `CCCNC(=O)/C=C1\CCc2ccc(F)cc21`, the inhibition in vivo at 20 mg/kg in assay [6] was determined as 36%; in assay [1], 11%; in assay [7], 0%. Further, the ED50 in assay [3] was more than 100 mg/kg. This compound also displayed an inhibition in vivo at 100 mg/kg in [5] of 100%.
As to `COc1ccc2c(c1)CC/C2=C\C(N)=O`, the values for the inhibition in vivo at 20 mg/kg in [6], in [1] and in [7] were 25%, 13% and 18%, respectively. In addition, 100 mg/kg produced 17% inhibition in vivo in assay [5].
`O=C(/C=C1\CCc2ccc(Cl)cc21)NC1CC1` yielded an inhibition in vivo at 100 mg/kg in [5] of 50%.
As for `COc1ccc2c(c1)/C(=C/C(N)=O)CC2`, the inhibition in vivo at 20 mg/kg in assay [6] came out at 3%; in assay [7], 1%. Further, in assay [8], the inhibition in vivo at 100 mg/kg was 0%.
On to `N#Cc1ccc2c(c1)/C(=C/C(N)=O)CC2`, for which the inhibition in vivo at 20 mg/kg in assay [1] is 21%. The ED50 in assay [8] turned out to be 33 mg/kg.
As to `CCN(C)C(=O)/C=C1\CCc2c(F)cc(F)cc21`, in assay [2], the Ratio stood at 1.3. Also, the ED50 in [3] is 56 mg/kg; in assay [4], 73 mg/kg. In addition, the inhibition in vivo at 100 mg/kg in assay [5] came to 100%.
For the compound `O=C(/C=C1\CCc2ccc(F)cc21)N1CCOCC1`, the values for the inhibition in vivo at 20 mg/kg in [6] and in assay [7] were 31% and 7%, respectively. The ED50 in assay [3] is 90 mg/kg. Also, 100 mg/kg produced 100% inhibition in vivo in assay [5].
Turning to `Cc1cccc2c1CC/C2=C\C(=O)NC1CC1`, the inhibition in vivo at 20 mg/kg in assay [6] amounted to 7%; in assay [7], 15%. Besides, in assay [2], the Ratio is on record as 1.6. Further, the figures for the ED50 in assay [3] and in assay [4] were 40 mg/kg and 64 mg/kg, respectively. The compound also showed an inhibition in vivo at 100 mg/kg in assay [8] of 100%.
